# From ChEMBL document CHEMBL2034841, “Synthesis and evaluation of (2-(4-methoxyphenyl)-4-quinolinyl)(2-piperidinyl)methanol (NSC23925) isomers to reverse multidrug resistance in cancer” (J Med Chem, 2012)
# Active and inactive are the calls of the source. The rule behind the calls is not given here.
# Columns and labels:
# [1] = biological target: T1, ATP-dependent translocase ABCB1 (Homo sapiens, UniProt P08183); experiment: Inhibition of MDR1-mediated drug resistance in human multidrug-resistant SKOV3TR cells at 0.1 uM assessed as potentiation of paclitaxel potency by incubated for 6 days by MTT assay; assay type: cell-based; settings: 144 h
# Procedure, shortened: (§1)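 SKOV-3_TR cells were seeded at 2000/well in RPMI 1640 complete medium with varying paclitaxel concentrations plus the test agent at a fixed 0.1, 0.5 or 1 μM for 6 days. Viability was read by MTT, and IC50 was taken from fitted dose–response curves in triplicate wells. Fold reversal = IC50 without agent ÷ IC50 with agent.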
# [2] = biological target: T1, ATP-dependent translocase ABCB1; experiment: Inhibition of MDR1-mediated drug resistance in human multidrug-resistant SKOV3TR cells at 1 uM assessed as potentiation of paclitaxel potency by incubated for 6 days by MTT assay; assay type: cell-based; settings: 144 h; procedure, shortened: as §1
# [3] = biological target: T1, ATP-dependent translocase ABCB1; experiment: Inhibition of MDR1-mediated drug resistance in human multidrug-resistant SKOV3TR cells at 0.5 uM assessed as potentiation of paclitaxel potency by incubated for 6 days by MTT assay; assay type: cell-based; settings: 144 h; procedure, shortened: as §1
# [4] = biological target: T1, ATP-dependent translocase ABCB1; experiment: Inhibition of MDR1 in human multidrug-resistant SW480TR cells assessed as potentiation of doxorubicin-induced cell death at 1 uM incubated for 72 hrs by MTT assay; assay type: cell-based
# [5] = biological target: T1, ATP-dependent translocase ABCB1; experiment: Inhibition of MDR1 in human multidrug-resistant MCF7adr cells assessed as increase in calcein AM accumulation by fluorescence microscopy
# Procedure, shortened: (§2)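 Vybrant calcein AM efflux assay. Resistant cells (5000/well) were cultured for 24 h, then treated in triplicate with a range of test-agent concentrations for 1 h, followed by calcein AM for 30 min. Intracellular calcein fluorescence was imaged by fluorescence microscopy, and accumulation was compared across doses.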
# [6] = system: SKOV-3TR (Homo sapiens); experiment: Potentiation of 20 mg/kg, ip paclitaxel antitumor potency in human multidrug-resistant SKOV-3TR cells xenografted in Crl:SHO-Prkdc'SCIDHr'hr nude mouse assessed as increase in tumor growth inhibition at 50 mg/kg, ip dosed twice weekly for two weeks starting two weeks post tumor cells implantation
# [7] = biological target: T1, ATP-dependent translocase ABCB1; experiment: Inhibition of MDR1 in human multidrug-resistant SW480TR cells assessed as increase in calcein AM accumulation by fluorescence microscopy; assay type: cell-based; procedure, shortened: as §2
# [8] = system: Mus musculus; experiment: Toxicity in human multidrug-resistant SKOV-3TR cells xenografted in Crl:SHO-Prkdc'SCIDHr'hr nude mouse assessed as effect on body weight at 50 mg/kg, ip dosed twice weekly for two weeks starting two weeks post tumor cells implantation; settings: in vivo
# [9] = biological target: T1, ATP-dependent translocase ABCB1; experiment: Inhibition of MDR1 in human multidrug-resistant SW480TR cells assessed drug level causing maximal reversal of calcein AM accumulation deficit by fluorescence microscopy; assay type: cell-based; procedure, shortened: as §2
# [10] = biological target: T1, ATP-dependent translocase ABCB1; experiment: Inhibition of MDR1 in human multidrug-resistant MCF7adr cells assessed drug level causing half maximal reversal of calcein AM accumulation deficit by fluorescence microscopy; settings: read-out: INH; procedure, shortened: as §2
# [11] = biological target: T1, ATP-dependent translocase ABCB1; experiment: Inhibition of MDR1 in human multidrug-resistant MCF7adr cells assessed as potentiation of doxorubicin-induced apoptosis at 1 uM incubated for 72 hrs by M30-apoptosense ELISA assay
# Procedure, shortened: (§3)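 MCF-7adr or SW480_TR cells were seeded at 8000/well for 24 h, then treated for 72 h with 0.5 μM doxorubicin, 1 μM test agent, or both. Cells were lysed with 10% NP-40, and apoptosis was quantified by M30-Apoptosense ELISA following kit instructions.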
# [12] = system: SKOV-3TR (Homo sapiens); experiment: Antitumor activity against human multidrug-resistant SKOV-3TR cells xenografted in Crl:SHO-Prkdc'SCIDHr'hr nude mouse assessed as tumor growth inhibition at 50 mg/kg, ip dosed twice weekly for two weeks starting two weeks post tumor cells implantation
# [13] = biological target: T1, ATP-dependent translocase ABCB1; experiment: Inhibition of MDR1 in human multidrug-resistant SW480TR cells assessed as potentiation of doxorubicin-induced apoptosis at 1 uM incubated for 72 hrs by M30-apoptosense ELISA assay; assay type: cell-based; procedure, shortened: as §3
# [14] = system: Mus musculus; experiment: Toxicity in human multidrug-resistant […] cells xenografted in Crl:SHO-Prkdc'SCIDHr'hr nude mouse assessed as mortality incidence at 50 mg/kg, ip dosed twice weekly for two weeks starting two weeks post tumor cells implantation; assay type: organism-based; design: dose 50 mg/kg, route intraperitoneal; settings: in vivo
# Procedure, shortened: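 […] cells injected subcutaneously with matrigel on day one. Dosing began two weeks later: ip injection twice a week for two weeks, given alone (50 mg/kg) or with paclitaxel (20 mg/kg); saline-injected controls. Mice checked daily for health and tumor growth. Toxicity judged from animal weight and mortality.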
# [15] = biological target: Multidrug resistance-associated protein 1 (Homo sapiens, UniProt P33527); experiment: Inhibition of MRP1-mediated drug resistance in human multidrug-resistant H-69AR cells; assay type: cell-based
# Procedure, shortened: (§4)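 H-69AR (MRP1) or MCF-7/MX (BCRP) cells were plated in 96-well plates and treated with chemotherapy drugs plus the test agent as in the Pgp reversal assay: 2000 cells/well, 6 days, MTT read-out. IC50 values came from triplicate dose–response curves. Cells were grown in RPMI 1640 with 10% FBS at 37 °C, 5% CO2.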
# [16] = biological target: T2, Broad substrate specificity ATP-binding cassette transporter ABCG2 (Homo sapiens, UniProt Q9UNQ0); experiment: Inhibition of BCRP-mediated drug resistance in human multidrug-resistant MCF7/MX cells; assay type: cell-based; procedure, shortened: as §4
# T2 sequence (Q9UNQ0 whole entry): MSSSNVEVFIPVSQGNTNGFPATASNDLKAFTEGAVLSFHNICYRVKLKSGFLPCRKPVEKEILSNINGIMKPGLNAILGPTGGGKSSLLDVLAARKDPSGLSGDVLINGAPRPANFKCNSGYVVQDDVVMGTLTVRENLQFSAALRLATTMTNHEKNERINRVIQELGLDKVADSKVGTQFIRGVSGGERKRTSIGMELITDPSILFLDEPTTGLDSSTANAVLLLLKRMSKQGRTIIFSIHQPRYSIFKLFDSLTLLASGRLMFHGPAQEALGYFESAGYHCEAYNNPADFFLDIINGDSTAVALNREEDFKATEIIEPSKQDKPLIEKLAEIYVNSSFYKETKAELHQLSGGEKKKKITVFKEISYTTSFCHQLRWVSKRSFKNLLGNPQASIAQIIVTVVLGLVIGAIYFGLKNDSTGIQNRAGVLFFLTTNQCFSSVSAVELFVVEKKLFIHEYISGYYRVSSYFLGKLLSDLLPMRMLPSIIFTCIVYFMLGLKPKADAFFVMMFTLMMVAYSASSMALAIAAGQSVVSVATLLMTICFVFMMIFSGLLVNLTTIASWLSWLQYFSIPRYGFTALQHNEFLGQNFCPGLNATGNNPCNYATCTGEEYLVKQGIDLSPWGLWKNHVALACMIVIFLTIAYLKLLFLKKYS
# [17] = biological target: T1, ATP-dependent translocase ABCB1; experiment: Inhibition of MDR1 in human multidrug-resistant MCF7adr cells assessed drug level causing maximal reversal of calcein AM accumulation deficit by fluorescence microscopy; procedure, shortened: as §2
# [18] = biological target: T1, ATP-dependent translocase ABCB1; experiment: Inhibition of MDR1 in human multidrug-resistant SW480TR cells assessed drug level causing half maximal reversal of calcein AM accumulation deficit by fluorescence microscopy; assay type: cell-based; settings: read-out: INH; procedure, shortened: as §2
# [19] = biological target: T1, ATP-dependent translocase ABCB1; experiment: Inhibition of MDR1 in human multidrug-resistant MCF7adr cells assessed as potentiation of doxorubicin-induced cell death at 1 uM incubated for 72 hrs by MTT assay
# [20] = system: SKOV-3TR (Homo sapiens); experiment: Antitumor activity against human multidrug-resistant SKOV-3TR cells xenografted in Crl:SHO-Prkdc'SCIDHr'hr nude mouse assessed as tumor growth inhibition at 20 mg/kg, ip dosed twice weekly for two weeks starting two weeks post tumor cells implantation
# T1 sequence (P08183 whole entry): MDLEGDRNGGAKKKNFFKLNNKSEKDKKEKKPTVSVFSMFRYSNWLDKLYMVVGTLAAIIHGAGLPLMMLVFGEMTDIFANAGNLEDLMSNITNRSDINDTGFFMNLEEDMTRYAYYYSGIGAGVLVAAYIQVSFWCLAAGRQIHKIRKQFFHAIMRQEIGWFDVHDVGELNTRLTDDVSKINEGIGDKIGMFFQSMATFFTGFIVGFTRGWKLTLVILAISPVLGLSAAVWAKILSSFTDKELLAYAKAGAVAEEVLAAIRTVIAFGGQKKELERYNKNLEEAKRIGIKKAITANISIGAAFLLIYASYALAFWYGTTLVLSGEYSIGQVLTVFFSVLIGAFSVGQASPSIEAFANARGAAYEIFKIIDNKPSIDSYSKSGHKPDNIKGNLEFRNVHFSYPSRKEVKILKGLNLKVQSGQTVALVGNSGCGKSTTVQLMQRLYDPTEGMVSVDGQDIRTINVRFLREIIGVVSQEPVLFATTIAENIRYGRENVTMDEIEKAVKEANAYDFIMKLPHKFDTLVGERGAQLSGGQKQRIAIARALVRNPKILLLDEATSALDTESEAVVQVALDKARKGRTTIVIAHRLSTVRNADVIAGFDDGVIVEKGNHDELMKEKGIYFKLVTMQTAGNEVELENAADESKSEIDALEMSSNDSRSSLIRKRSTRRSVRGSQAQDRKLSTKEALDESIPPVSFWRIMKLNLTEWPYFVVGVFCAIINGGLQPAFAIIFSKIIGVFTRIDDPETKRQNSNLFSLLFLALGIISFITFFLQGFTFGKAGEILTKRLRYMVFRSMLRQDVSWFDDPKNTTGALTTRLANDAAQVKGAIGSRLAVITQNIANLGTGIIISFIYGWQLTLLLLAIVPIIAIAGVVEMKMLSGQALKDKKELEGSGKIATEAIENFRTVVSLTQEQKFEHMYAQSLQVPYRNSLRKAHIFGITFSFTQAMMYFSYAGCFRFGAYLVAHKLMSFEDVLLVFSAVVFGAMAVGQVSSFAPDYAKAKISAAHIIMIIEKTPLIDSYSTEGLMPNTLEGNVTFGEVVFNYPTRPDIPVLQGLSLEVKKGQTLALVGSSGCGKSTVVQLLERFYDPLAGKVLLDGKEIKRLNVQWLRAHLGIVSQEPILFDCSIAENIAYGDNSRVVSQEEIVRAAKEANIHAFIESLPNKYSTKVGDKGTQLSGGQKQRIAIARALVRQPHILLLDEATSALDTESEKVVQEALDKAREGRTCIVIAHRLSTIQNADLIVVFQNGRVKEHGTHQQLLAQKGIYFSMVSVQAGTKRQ
# Chain of Multidrug resistance-associated protein 1 (P33527 whole entry): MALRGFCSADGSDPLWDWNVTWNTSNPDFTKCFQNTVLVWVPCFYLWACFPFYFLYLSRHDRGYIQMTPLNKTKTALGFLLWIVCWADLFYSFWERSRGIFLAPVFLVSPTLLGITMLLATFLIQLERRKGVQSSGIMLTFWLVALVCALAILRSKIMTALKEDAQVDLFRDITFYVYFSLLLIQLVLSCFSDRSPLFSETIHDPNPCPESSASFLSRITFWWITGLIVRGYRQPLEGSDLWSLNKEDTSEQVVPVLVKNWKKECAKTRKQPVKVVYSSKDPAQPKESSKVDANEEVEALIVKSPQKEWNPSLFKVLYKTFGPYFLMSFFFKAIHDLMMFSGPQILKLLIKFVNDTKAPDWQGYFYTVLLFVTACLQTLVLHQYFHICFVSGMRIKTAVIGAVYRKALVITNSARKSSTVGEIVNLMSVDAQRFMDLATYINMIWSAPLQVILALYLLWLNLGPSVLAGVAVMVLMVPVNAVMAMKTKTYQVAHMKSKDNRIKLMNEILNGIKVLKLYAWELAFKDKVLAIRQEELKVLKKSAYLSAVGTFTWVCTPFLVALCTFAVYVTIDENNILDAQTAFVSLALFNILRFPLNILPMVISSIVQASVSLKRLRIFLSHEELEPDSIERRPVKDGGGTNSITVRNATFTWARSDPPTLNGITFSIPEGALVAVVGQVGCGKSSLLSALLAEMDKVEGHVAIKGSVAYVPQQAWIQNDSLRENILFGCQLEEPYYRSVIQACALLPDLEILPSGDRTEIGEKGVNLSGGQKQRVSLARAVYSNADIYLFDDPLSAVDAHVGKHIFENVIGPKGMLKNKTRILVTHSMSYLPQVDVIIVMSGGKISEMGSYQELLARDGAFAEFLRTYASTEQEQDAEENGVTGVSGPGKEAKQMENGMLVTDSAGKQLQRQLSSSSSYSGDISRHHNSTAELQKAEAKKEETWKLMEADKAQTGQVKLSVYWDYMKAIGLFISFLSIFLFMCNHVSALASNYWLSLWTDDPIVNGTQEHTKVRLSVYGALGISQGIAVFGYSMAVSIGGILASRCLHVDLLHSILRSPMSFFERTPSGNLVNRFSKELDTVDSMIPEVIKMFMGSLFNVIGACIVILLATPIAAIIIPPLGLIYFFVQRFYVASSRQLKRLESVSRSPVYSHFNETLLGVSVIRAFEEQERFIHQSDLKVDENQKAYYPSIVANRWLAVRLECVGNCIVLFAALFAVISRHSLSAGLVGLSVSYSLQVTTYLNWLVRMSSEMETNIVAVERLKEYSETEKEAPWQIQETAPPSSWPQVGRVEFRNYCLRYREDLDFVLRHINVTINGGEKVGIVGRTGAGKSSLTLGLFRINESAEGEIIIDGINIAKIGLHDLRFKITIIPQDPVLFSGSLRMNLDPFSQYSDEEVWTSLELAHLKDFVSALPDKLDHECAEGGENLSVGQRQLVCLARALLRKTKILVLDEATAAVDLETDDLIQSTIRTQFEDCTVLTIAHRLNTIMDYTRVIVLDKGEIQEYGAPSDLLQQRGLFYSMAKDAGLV
smiles,measurement,setting,value
COc1ccc(-c2cc([C@@H](O)[C@H]3CCCCN3)c3ccccc3n2)cc1.Cl,inhibition (INH),[1],Active
same,inhibition (INH),[2],Active
same,inhibition (INH),[3],Active
COc1ccc(-c2cc([C@H](O)[C@H]3CCCCN3)c3ccccc3n2)cc1,inhibition (INH),[4],Active
same,inhibition (INH),[1],Active
same,inhibition (INH),[5],Dose-dependent effect
same,inhibition (INH),[2],Active
same,Activity,[6],Active
same,inhibition (INH),[7],Dose-dependent effect
same,Activity,[8],Non-toxic
same,INH,[9],500 nM
same,IC50,[10],100 nM
same,inhibition (INH),[11],Active
same,growth inhibition (GI),[12],inactive
same,inhibition (INH),[13],Active
same,Activity,[14],Non-toxic
same,inhibition (INH),[15],Not Active
same,inhibition (INH),[3],Active
same,inhibition (INH),[16],Not Active
same,INH,[17],500 nM
same,IC50,[18],100 nM
same,inhibition (INH),[19],Active
COc1ccc(-c2cc([C@@H](O)[C@@H]3CCCCN3)c3ccccc3n2)cc1.Cl,inhibition (INH),[1],Not Active
same,inhibition (INH),[2],Not Active
same,inhibition (INH),[3],Not Active
CC(=O)O[C@H]1C(=O)[C@@]2(C)[C@H]([C@H](OC(=O)c3ccccc3)[C@]3(O)C[C@H](OC(=O)[C@H](O)[C@@H](NC(=O)c4ccccc4)c4ccccc4)C(C)=C1C3(C)C)[C@]1(OC(C)=O)CO[C@@H]1C[C@@H]2O,growth inhibition (GI),[20],inactive
COc1ccc(-c2cc([C@H](O)[C@@H]3CCCCN3)c3ccccc3n2)cc1.Cl,inhibition (INH),[1],Active
same,inhibition (INH),[2],Active
same,inhibition (INH),[3],Active
